Sampled rows, rich in hits. Any-hit rate of the full collection: about 3.4%.
CHT inh: inhibitors of human choline transporter CHT; High affinity choline transporter 1 (Homo sapiens), Q9GZV3; CHT-expressing cells, membrane potential dye, choline response; active compounds read low; B-score at 10 µM; 310,000 compounds, 0.86% hits; AID 488975, 2010;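 active = B-score over 3 SD under the library average, and starting fluorescence ratio not unusually high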;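 also: choline stimulus applied at its EC90 after an EC20 pre-addition; B-score computed on integrated fluorescence ratio after choline addition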
TMEM16A inh: TMEM16A chloride channel inhibitors, primary screen, cell-based, HTS; 310,000 compounds, 1.2% hits; normalized B-score (activity score, 25-100; higher = stronger inhibition) at 10 µM; HEK293 TMEM16A/YFP iodide influx fluorescence, ionomycin;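 active = ratio plate-corrected score three or more library SD toward inhibition, starting fluorescence score within five deviations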;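 also: score derived from kinetic fluorescence span divided by baseline fluorescence per well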
Target sequence (Q8BHY3 whole entry, looked up): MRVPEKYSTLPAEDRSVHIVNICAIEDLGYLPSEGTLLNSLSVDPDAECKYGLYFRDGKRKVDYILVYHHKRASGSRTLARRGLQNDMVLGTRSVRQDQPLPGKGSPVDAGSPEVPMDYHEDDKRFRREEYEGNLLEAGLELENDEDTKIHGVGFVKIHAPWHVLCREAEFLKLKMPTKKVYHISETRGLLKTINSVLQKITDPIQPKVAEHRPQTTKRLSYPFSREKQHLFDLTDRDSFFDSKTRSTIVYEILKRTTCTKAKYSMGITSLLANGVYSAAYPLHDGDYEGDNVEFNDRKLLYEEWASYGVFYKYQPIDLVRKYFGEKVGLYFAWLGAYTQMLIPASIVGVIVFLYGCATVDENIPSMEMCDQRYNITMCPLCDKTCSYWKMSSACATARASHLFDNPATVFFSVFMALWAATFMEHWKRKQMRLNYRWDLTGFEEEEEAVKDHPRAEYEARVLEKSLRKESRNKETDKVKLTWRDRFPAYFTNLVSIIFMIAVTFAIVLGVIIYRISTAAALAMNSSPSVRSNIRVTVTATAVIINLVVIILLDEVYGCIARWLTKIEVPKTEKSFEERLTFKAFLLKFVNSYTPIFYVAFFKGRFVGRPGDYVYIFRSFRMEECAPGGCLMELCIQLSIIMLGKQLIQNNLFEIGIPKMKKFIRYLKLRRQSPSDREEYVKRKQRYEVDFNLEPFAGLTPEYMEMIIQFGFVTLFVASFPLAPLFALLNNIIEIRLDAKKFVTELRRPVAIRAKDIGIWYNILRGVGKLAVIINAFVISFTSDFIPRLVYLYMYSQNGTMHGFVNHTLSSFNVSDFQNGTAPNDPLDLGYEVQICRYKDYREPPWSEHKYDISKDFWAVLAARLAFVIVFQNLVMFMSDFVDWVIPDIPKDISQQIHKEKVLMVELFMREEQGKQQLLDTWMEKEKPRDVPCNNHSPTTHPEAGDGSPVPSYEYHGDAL
TMEM16A act: TMEM16A chloride channel activators or potentiators, primary screen, cell-based, HTS; Anoctamin-1 (Mus musculus), Q8BHY3; HEK293 TMEM16A/YFP-H148Q/I152L, iodide quench fluorescence; active compounds read low; B-score at 10 µM; 340,000 compounds, 0.3% hits;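 active = fluorescence-ratio B-score plate-corrected deviation score at least 3 library SD below zero, with starting fluorescence score within 5 deviations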;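 also: channel opened by trigger with iodide after compound preincubation; score built on the fluorescence ratio of max minus min over baseline; more negative score means more quench and so TMEM16A activation or potentiation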
IMP-1 inh-1: IMP-1 metallo-beta-lactamase inhibitors, primary screen, biochemical, epi-absorbance readout, Pseudomonas aeruginosa enzyme. purified IMP-1, nitrocefin hydrolysis, epi-absorbance fluorescence. inhibition, % at 5.6 µM. 290,000 compounds, 0.45% hits. metallo-beta-lactamase IMP-1 (Pseudomonas aeruginosa);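 active = inhibition above the mean plus 3 SD of all compounds in the same screening run, cut at about 4.5% in these data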;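 also: 0% = IMP-1 with DMSO and 100% = DMSO wells lacking enzyme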
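System: Purified IMP-1 | Read-out basis: Percent enzyme inhibition | Controls: IMP-1 with DMSO as 0%, enzyme-free DMSO as 100% | Replicates: One well per compound | Doses: 5.6 µM nominal single concentration | Detection: Epi-absorbance fluorescence, 480 nm excitation, 530 nm emission | Incubation: 25 °C, 15 min preincubation, 25 min reaction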
VIM-2 inh: VIM-2 metallo-beta-lactamase inhibitors, primary screen, biochemical, epi-absorbance readout, Pseudomonas aeruginosa enzyme; purified VIM-2, nitrocefin hydrolysis, epi-absorbance fluorescence; inhibition, % at 5.6 µM; 290,000 compounds, 0.89% hits; AID 1527, 2009;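 active = inhibition above the mean of all tested compounds plus 3 SD, cutoff set per screening run, cut at about 7.5% in these data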;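 also: red hydrolysis product quenches plate fluorescence so inhibitors raise well fluorescence; 0% = enzyme with DMSO and 100% = DMSO without enzyme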
CHT PAM: CHT positive allosteric modulators, primary screen, cell-based, membrane potential dye, choline EC20; CHT-expressing cells; active compounds read high; LV-AA mutant CHT in HEK293 cells; AID 488977, 2010; 310,000 compounds, 0.49% hits; B-score at 10 µM; High affinity choline transporter 1 (Homo sapiens), Q9GZV3;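 active = initial fluorescence not abnormally high and integrated response B-score, plate-corrected, over 3 SD above library mean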
IMP-1 inh-2: IMP-1 metallo-beta-lactamase inhibitors, confirmation, selectivity assay for selective VIM-2 inhibitor project, biochemical, epi-absorbance readout, triplicate; shares compounds with VIM-2 inh; purified IMP-1, nitrocefin hydrolysis, epi-absorbance fluorescence; inhibition, % at 5.6 µM; 1,300 tested, under 10 active; AID 1856, 2009; call rule not given here;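 also: 0% = enzyme with vehicle and 100% = vehicle without enzyme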
VIM-2 FRET ctr: VIM-2 inhibitors in FRET format, confirmation, artefact control for selective VIM-2 inhibitor project, biochemical, epi-absorbance artifact exclusion | shares compounds with VIM-2 inh | purified VIM-2, CCF2 FRET substrate hydrolysis | inhibition, % at 5.6 µM | 1,300 compounds, 23% hits;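 active = inhibition above the mean of all tested compounds plus 3 SD, cut at about 19% in these data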;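 also: 0% = VIM-2 plus DMSO and 100% = no enzyme wells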
TEM-1 inh: TEM-1 serine beta-lactamase inhibitors, counter-screen for VIM-2 inhibitor project, biochemical, epi-absorbance, HTS. 1,300 compounds, 3% hits. inhibition, % at 5.6 µM. shares compounds with VIM-2 inh. Purified TEM-1, nitrocefin hydrolysis, epi-absorbance fluorescence;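 active = inhibition above that campaign's mean inhibition plus 3 SD, cut at about 0.46% in these data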;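 also: 0% = TEM-1 with DMSO and 100% = TEM-1 with 100 µM potassium clavulanate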
VIM-2 inh conf: VIM-2 metallo-beta-lactamase inhibitors, confirmation, biochemical, epi-absorbance, hits shared with IMP-1 screen | shares compounds with VIM-2 inh | purified VIM-2, nitrocefin hydrolysis | inhibition, % at 5.6 µM | 1,300 compounds, 96% hits;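 active = inhibition of the VIM-2 beta-lactamase enzyme above about 11% from the earlier first-round screen, limit read from the data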;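 also: 0% = VIM-2 with DMSO and 100% = buffer wells without enzyme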
* marks the source's active call; other numbers are inactive results; i = inactive; . = no result given.

SMILES	CHT inh	TMEM16A inh	TMEM16A act	IMP-1 inh-1	VIM-2 inh	CHT PAM	IMP-1 inh-2	VIM-2 FRET ctr	TEM-1 inh	VIM-2 inh conf
CCN(CC)c1nc(-c2ccc(C(=O)NN)cc2)nc(-c2ccc(C(=O)NN)cc2)n1	i	i	i	-3	75*	i	-3	4	-6	85*
C1CCCCCC(NCCN2CCNCC2)CCCCC1	i	i	i	-1	-2	i	.	.	.	.
Cc1ccsc1-c1n[nH]c(=S)n1C1CCCCC1	i	i	i	-4	31*	i	-3	57*	-6	42*
CCSS(=O)(=O)c1cccc2cccnc12	i	i	i	-2	23*	i	-4	-7	-4	29*
Cc1cc(=O)[nH]c(SCc2nc3ccccc3s2)n1	i	i	i	0	-3	i	.	.	.	.
Clc1ccc(-n2nnc(-c3cccnc3Cl)n2)cn1	i	i	i	-1	-2	i	.	.	.	.
CCN1CCN(Cc2c(O)ccc3c(=O)c(-c4ccc(OC)c(OC)c4)c(C)oc23)CC1	i	i	i	-1	1	i	.	.	.	.
S=c1[nH]nc(-c2ccccc2)n1CC1CCCO1 (stereo unspecified)	i	i	i	-7	30*	i	-3	48*	-6	32*
CN1CCN(c2nc(-c3ccccc3O)nc3ccccc23)CC1	i	i	i	-2	14*	i	-2	0	-7	18*
Cc1ccc(-c2ccc(/C=N\n3cnnc3)o2)c(Br)c1	i	i	i	-3	13*	i	-3	6	-6	24*
Cc1c(OC(C)C(=O)NCc2ccccn2)ccc2c3c(c(=O)oc12)CCC3 (stereo unspecified)	i	i	i	-1	19*	i	-2	2	-5	28*
Oc1c(Br)cc(/C=N/n2c(-c3ccccc3)n[nH]c2=S)c(O)c1Br	i	i	i	-5	34*	i	-3	58*	-8	43*
CCOc1ccc2nc(C)cc(Nc3ccc4c(c3)OCCO4)c2c1	i	i	i	-3	18*	i	-3	-1	-5	31*
Cn1c(-c2ccc(Br)o2)nc2ccccc21	i	i	i	1	3	i	.	.	.	.
COc1ccc(CN(C)C(=O)CSc2nnc(C3CC3)n2C2CC2)cc1	.	.	i	.	.	.	.	.	.	.
COc1ccc(CCC(=O)NCC23CC4CC(CC(C4)C2)C3)cc1	i	i	i	2	1	i	.	.	.	.
CCOC(=O)C1(C(=O)OCC)NC(=O)CC1C(C)C (stereo unspecified)	.	.	i	.	.	.	.	.	.	.
CCn1c(-c2nn(-c3ccc(C)cc3)ccc2=O)n[nH]c1=S	i	i	i	-3	14*	i	-3	33*	-7	22*
CCCC(=O)Nc1nc2c(OC)ccc(OC)c2s1	i	i	i	-3	-2	i	.	.	.	.
CCC(C)NC(=O)C1CC(c2ccc(OC)cc2)=NO1 (stereo unspecified)	i	i	i	-2	0	i	.	.	.	.
O=C1c2ccccc2C(=O)N1c1ccc(Cl)cc1	i	i	.	-4	-6	i	.	.	.	.
Cc1c(Br)c(O)c(Br)c(O)c1/C=N/n1c(-c2ccccc2)n[nH]c1=S	i	i	i	-2	19*	i	-3	26*	-7	27*
Cc1c(OCC(=O)NCCN2CCOCC2)ccc2c1oc(=O)c1ccccc12	i	i	i	-2	28*	i	-2	1	-13	38*
CCN(CC)S(=O)(=O)c1cc(NC(=O)C2CSC3(C)CCC(=O)N23)ccc1C (stereo unspecified)	.	.	i	.	.	.	.	.	.	.
O=C(NCCN1CCOCC1)C1CCN(c2ncnc3c2sc2cccc(F)c23)CC1	i	i	i	-1	23*	i	-2	3	-7	37*
SMILES	CHT inh	TMEM16A inh	TMEM16A act	IMP-1 inh-1	VIM-2 inh	CHT PAM	IMP-1 inh-2	VIM-2 FRET ctr	TEM-1 inh	VIM-2 inh conf
COc1ccccc1C(=O)Nc1ccc(OCC(=O)N2CC(C)CC(C)C2)cc1 (stereo unspecified)	.	.	i	.	.	.	.	.	.	.
S=c1[nH]nc(-c2ccccc2)n1C1C=CCCC1 (stereo unspecified)	i	i	i	-4	15*	i	-3	44*	-8	26*
O=C(COc1ccccc1)NCc1nnc2c3ccccc3c(-c3ccccc3)nn12	i	i	i	2	18*	i	2	6	1.0*	39*
CC(NC(=S)NC(=O)c1ccccc1Br)c1ccccc1 (stereo unspecified)	i	i	i	-2	-1	i	.	.	.	.
COc1cnc(-c2ccccn2)nc1Oc1c(C)cccc1C	i	i	i	-3	3	i	.	.	.	.
CCOC(=O)C(C)Sc1nc(-c2ccccn2)ncc1OC (stereo unspecified)	i	i	i	-4	35*	i	-3	-20	-6	43*

From PubChem
